Test results taken from PMC9540525 (Cancer, 2022).
Entries after “also recorded” stand apart in the source; their conditions may differ.

Assay: Phase 1 study CC-90011-ST-001: safety, adverse events
Format: in vivo, human
How it was run: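 Treated population: all patients given at least one oral dose of test compound (once weekly, 28-day cycles; expansion 60 mg). Adverse events were graded by NCI CTCAE v4.03. Dose reductions were permitted in any cycle, including cycle 1. Treatment could be interrupted for up to 4 weeks, until toxicity returned to grade ≤1 or baseline.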

[1] = dose escalation, n = 50, patients (%)
[2] = dose expansion, NEN, n = 16, patients (%)
[3] = dose expansion, R/R MZL, n = 3, patients (%)
[4] = dose expansion, n = 19, patients (%)

SMILES: COc1ccc(-c2c(-c3ccc(C#N)c(F)c3)nc(N3CCC(N)CC3)n(C)c2=O)cc1F [CC‐90011]
- TEAE any grade: Abdominal pain [1]: 7 (14)
- TEAE any grade: Acute kidney injury [1]: 1 (2)
- TEAE any grade: Anemia [1]: 14 (28)
- TEAE any grade: Arthralgia [1]: 9 (18)
- TEAE any grade: Back pain [1]: 7 (14)
- TEAE any grade: Bone pain [1]: 1 (2)
- TEAE any grade: Bronchitis [1]: 2 (4)
- TEAE any grade: Constipation [1]: 11 (22)
- TEAE any grade: Cough [1]: 6 (12)
- TEAE any grade: Decreased appetite [1]: 10 (20)
- TEAE any grade: Diarrhea [1]: 10 (20)
- TEAE any grade: Dizziness [1]: 3 (6)
- TEAE any grade: Dysgeusia [1]: 3 (6)
- TEAE any grade: Dyspnea [1]: 5 (10)
- TEAE any grade: Epistaxis [1]: 2 (4)
- TEAE any grade: Fatigue/asthenia [1]: 24 (48)
- TEAE any grade: Headache [1]: 5 (10)
- TEAE any grade: Hepatic pain [1]: 1 (2)
- TEAE any grade: Hypokalemia [1]: 5 (10)
- TEAE any grade: Increased ALT [1]: 6 (12)
- TEAE any grade: Increased AST [1]: 6 (12)
- TEAE any grade: Lipase increased [1]: 2 (4)
- TEAE any grade: Musculoskeletal pain [1]: 1 (2)
- TEAE any grade: Nausea [1]: 11 (22)
- TEAE any grade: Neutropenia [1]: 6 (12)
- TEAE any grade: Peripheral sensory neuropathy [1]: 2 (4)
- TEAE any grade: Pruritus [1]: 3 (6)
- TEAE any grade: Pyrexia [1]: 10 (20)
- TEAE any grade: Sciatica [1]: 1 (2)
- TEAE any grade: Thrombocytopenia [1]: 23 (46)
- TEAE any grade: Tumor pain [1]: 5 (10)
- TEAE any grade: Vomiting [1]: 14 (28)
- TEAE any grade: ≥1 event [1]: 48 (96)
- TEAE grade 3/4: Abdominal pain [1]: 0 (0)
- TEAE grade 3/4: Acute kidney injury [1]: 0 (0)
- TEAE grade 3/4: Anemia [1]: 3 (6)
- TEAE grade 3/4: Arthralgia [1]: 0 (0)
- TEAE grade 3/4: Back pain [1]: 0 (0)
- TEAE grade 3/4: Bone pain [1]: 1 (2)
- TEAE grade 3/4: Bronchitis [1]: 0 (0)
- TEAE grade 3/4: Constipation [1]: 0 (0)
- TEAE grade 3/4: Cough [1]: 0 (0)
- TEAE grade 3/4: Decreased appetite [1]: 1 (2)
- TEAE grade 3/4: Diarrhea [1]: 1 (2)
- TEAE grade 3/4: Dizziness [1]: 0 (0)
- TEAE grade 3/4: Dysgeusia [1]: 0 (0)
- TEAE grade 3/4: Dyspnea [1]: 0 (0)
- TEAE grade 3/4: Epistaxis [1]: 0 (0)
- TEAE grade 3/4: Fatigue/asthenia [1]: 1 (2)
- TEAE grade 3/4: Headache [1]: 0 (0)
- TEAE grade 3/4: Hepatic pain [1]: 0 (0)
- TEAE grade 3/4: Hypokalemia [1]: 1 (2)
- TEAE grade 3/4: Increased ALT [1]: 2 (4)
- TEAE grade 3/4: Increased AST [1]: 1 (2)
- TEAE grade 3/4: Lipase increased [1]: 2 (4)
- TEAE grade 3/4: Musculoskeletal pain [1]: 0 (0)
- TEAE grade 3/4: Nausea [1]: 0 (0)
- TEAE grade 3/4: Neutropenia [1]: 4 (8)
- TEAE grade 3/4: Peripheral sensory neuropathy [1]: 0 (0)
- TEAE grade 3/4: Pruritus [1]: 0 (0)
- TEAE grade 3/4: Pyrexia [1]: 0 (0)
- TEAE grade 3/4: Sciatica [1]: 0 (0)
- TEAE grade 3/4: Thrombocytopenia [1]: 12 (24)
- TEAE grade 3/4: Tumor pain [1]: 1 (2)
- TEAE grade 3/4: Vomiting [1]: 0 (0)
- TEAE grade 3/4: ≥1 event [1]: 24 (48)
- TEAE leading to treatment discontinuation (dose expansion): No patients; also recorded: none of the TEAEs
- febrile neutropenia (dose expansion): no febrile neutropenia was observed
- anemia leading to a dose reduction, patients (dose expansion, 19 patients): 5%
- hematologic events leading to a dose interruption, patients (dose expansion, 19 patients): 47%
- neutropenia leading to a dose reduction, patients (dose expansion, 19 patients): 5%
- patients with at least one TEAE leading to a dose interruption (dose expansion, 19 patients): 58%
- patients with at least one TEAE leading to a dose reduction (dose expansion, 19 patients): 26%
- thrombocytopenia leading to a dose reduction, patients (dose expansion, 19 patients): 26%
- TRAE grade 3/4: Thrombocytopenia (dose expansion, NEN cohort, n=16): 6 n (%)
- TEAE any grade: Abdominal pain [2]: 0 (0)
- TEAE any grade: Acute kidney injury [2]: 1 (6)
- TEAE any grade: Anemia [2]: 6 (38)
- TEAE any grade: Arthralgia [2]: 6 (38)
- TEAE any grade: Back pain [2]: 1 (6)
- TEAE any grade: Bone pain [2]: 2 (13)
- TEAE any grade: Bronchitis [2]: 2 (13)
- TEAE any grade: Constipation [2]: 5 (31)
- TEAE any grade: Cough [2]: 3 (19)
- TEAE any grade: Decreased appetite [2]: 3 (19)
- TEAE any grade: Diarrhea [2]: 5 (31)
- TEAE any grade: Dizziness [2]: 2 (13)
- TEAE any grade: Dysgeusia [2]: 4 (25)
- TEAE any grade: Dyspnea [2]: 2 (13)
- TEAE any grade: Epistaxis [2]: 3 (19)
- TEAE any grade: Fatigue/asthenia [2]: 9 (56)
- TEAE any grade: Headache [2]: 0 (0)
- TEAE any grade: Hepatic pain [2]: 2 (13)
- TEAE any grade: Hypokalemia [2]: 2 (13)
- TEAE any grade: Increased ALT [2]: 0 (0)
- TEAE any grade: Increased AST [2]: 1 (6)
- TEAE any grade: Lipase increased [2]: 2 (13)
- TEAE any grade: Musculoskeletal pain [2]: 1 (6)
- TEAE any grade: Nausea [2]: 5 (31)
- TEAE any grade: Neutropenia [2]: 3 (19)
- TEAE any grade: Peripheral sensory neuropathy [2]: 2 (13)
- TEAE any grade: Pruritus [2]: 2 (13)
- TEAE any grade: Pyrexia [2]: 0 (0)
- TEAE any grade: Sciatica [2]: 2 (13)
- TEAE any grade: Tumor pain [2]: 0 (0)
- TEAE any grade: Vomiting [2]: 2 (13)
- TEAE grade 3/4: Abdominal pain [2]: 0 (0)
- TEAE grade 3/4: Acute kidney injury [2]: 0 (0)
- TEAE grade 3/4: Anemia [2]: 1 (6)
- TEAE grade 3/4: Arthralgia [2]: 0 (0)
- TEAE grade 3/4: Back pain [2]: 0 (0)
- TEAE grade 3/4: Bone pain [2]: 0 (0)
- TEAE grade 3/4: Bronchitis [2]: 0 (0)
- TEAE grade 3/4: Constipation [2]: 0 (0)
- TEAE grade 3/4: Cough [2]: 0 (0)
- TEAE grade 3/4: Decreased appetite [2]: 0 (0)
- TEAE grade 3/4: Diarrhea [2]: 0 (0)
- TEAE grade 3/4: Dizziness [2]: 0 (0)
- TEAE grade 3/4: Dysgeusia [2]: 0 (0)
- TEAE grade 3/4: Dyspnea [2]: 0 (0)
- TEAE grade 3/4: Epistaxis [2]: 0 (0)
- TEAE grade 3/4: Headache [2]: 0 (0)
- TEAE grade 3/4: Hepatic pain [2]: 1 (6)
- TEAE grade 3/4: Hypokalemia [2]: 0 (0)
- TEAE grade 3/4: Increased ALT [2]: 0 (0)
- TEAE grade 3/4: Increased AST [2]: 0 (0)
- TEAE grade 3/4: Lipase increased [2]: 0 (0)
- TEAE grade 3/4: Musculoskeletal pain [2]: 0 (0)
- TEAE grade 3/4: Nausea [2]: 0 (0)
- TEAE grade 3/4: Peripheral sensory neuropathy [2]: 0 (0)
- TEAE grade 3/4: Pruritus [2]: 0 (0)
- TEAE grade 3/4: Pyrexia [2]: 0 (0)
- TEAE grade 3/4: Sciatica [2]: 0 (0)
- TEAE grade 3/4: Tumor pain [2]: 0 (0)
- TEAE grade 3/4: Vomiting [2]: 0 (0)
- TEAE any grade: Abdominal pain [3]: 0 (0)
- TEAE any grade: Acute kidney injury [3]: 1 (33)
- TEAE any grade: Anemia [3]: 1 (33)
- TEAE any grade: Arthralgia [3]: 0 (0)
- TEAE any grade: Back pain [3]: 0 (0)
- TEAE any grade: Bone pain [3]: 1 (33)
- TEAE any grade: Bronchitis [3]: 0 (0)
- TEAE any grade: Constipation [3]: 1 (33)
- TEAE any grade: Cough [3]: 1 (33)
- TEAE any grade: Decreased appetite [3]: 0 (0)
- TEAE any grade: Diarrhea [3]: 0 (0)
- TEAE any grade: Dizziness [3]: 0 (0)
- TEAE any grade: Dysgeusia [3]: 0 (0)
- TEAE any grade: Dyspnea [3]: 1 (33)
- TEAE any grade: Epistaxis [3]: 0 (0)
- TEAE any grade: Headache [3]: 0 (0)
- TEAE any grade: Hepatic pain [3]: 0 (0)
- TEAE any grade: Hypokalemia [3]: 0 (0)
- TEAE any grade: Increased ALT [3]: 0 (0)
- TEAE any grade: Increased AST [3]: 0 (0)
- TEAE any grade: Lipase increased [3]: 0 (0)
- TEAE any grade: Musculoskeletal pain [3]: 0 (0)
- TEAE any grade: Nausea [3]: 1 (33)
- TEAE any grade: Neutropenia [3]: 1 (33)
- TEAE any grade: Peripheral sensory neuropathy [3]: 0 (0)
- TEAE any grade: Pruritus [3]: 0 (0)
- TEAE any grade: Pyrexia [3]: 0 (0)
- TEAE any grade: Sciatica [3]: 0 (0)
- TEAE any grade: Tumor pain [3]: 1 (33)
- TEAE any grade: Vomiting [3]: 0 (0)
- TEAE grade 3/4: Abdominal pain [3]: 0 (0)
- TEAE grade 3/4: Acute kidney injury [3]: 0 (0)
- TEAE grade 3/4: Anemia [3]: 0 (0)
- TEAE grade 3/4: Arthralgia [3]: 0 (0)
- TEAE grade 3/4: Back pain [3]: 0 (0)
- TEAE grade 3/4: Bone pain [3]: 0 (0)
- TEAE grade 3/4: Bronchitis [3]: 0 (0)
- TEAE grade 3/4: Constipation [3]: 0 (0)
- TEAE grade 3/4: Cough [3]: 0 (0)
- TEAE grade 3/4: Decreased appetite [3]: 0 (0)
- TEAE grade 3/4: Diarrhea [3]: 0 (0)
- TEAE grade 3/4: Dizziness [3]: 0 (0)
- TEAE grade 3/4: Dysgeusia [3]: 0 (0)
- TEAE grade 3/4: Dyspnea [3]: 0 (0)
- TEAE grade 3/4: Epistaxis [3]: 0 (0)
- TEAE grade 3/4: Fatigue/asthenia [3]: 0 (0)
- TEAE grade 3/4: Headache [3]: 0 (0)
- TEAE grade 3/4: Hepatic pain [3]: 0 (0)
- TEAE grade 3/4: Hypokalemia [3]: 0 (0)
- TEAE grade 3/4: Increased ALT [3]: 0 (0)
- TEAE grade 3/4: Increased AST [3]: 0 (0)
- TEAE grade 3/4: Lipase increased [3]: 0 (0)
- TEAE grade 3/4: Musculoskeletal pain [3]: 0 (0)
- TEAE grade 3/4: Nausea [3]: 0 (0)
- TEAE grade 3/4: Peripheral sensory neuropathy [3]: 0 (0)
- TEAE grade 3/4: Pruritus [3]: 0 (0)
- TEAE grade 3/4: Pyrexia [3]: 0 (0)
- TEAE grade 3/4: Sciatica [3]: 0 (0)
- TEAE grade 3/4: Thrombocytopenia [3]: 0 (0)
- TEAE grade 3/4: Tumor pain [3]: 0 (0)
- TEAE grade 3/4: Vomiting [3]: 0 (0)
- TEAE any grade: ≥1 event [4]: 19 (100)
- TEAE grade 3/4: ≥1 event [4]: 13 (68)
- Serious TEAE: Anemia (dose expansion, n=19): 1 n (%)
- Serious TEAE: Biliary tract infection (dose expansion, n=19): 1 n (%)
- Serious TEAE: Chest pain (dose expansion, n=19): 1 n (%)
- Serious TEAE: Fatigue (dose expansion, n=19): 1 n (%)
- Serious TEAE: General health deterioration (dose expansion, n=19): 1 n (%)
- Serious TEAE: Hepatic hemorrhage (dose expansion, n=19): 1 n (%)
- Serious TEAE: Hepatic pain (dose expansion, n=19): 1 n (%)
- Serious TEAE: Oxygen saturation decreased (dose expansion, n=19): 1 n (%)
- Serious TEAE: Pulmonary hemorrhage (dose expansion, n=19): 1 n (%)
- Serious TEAE: Respiratory failure (dose expansion, n=19): 1 n (%)
- Serious TEAE: Thrombocytopenia (dose expansion, n=19): 1 n (%)
- Serious TEAE: Upper respiratory tract infection (dose expansion, n=19): 1 n (%)
- TEAE with an outcome of death (dose expansion, upper respiratory tract infection, not considered treatment-related): One patient
- new safety concerns or late toxicities with longer follow-up (follow-up of approximately 5 years and >4 years of treatment): No new safety concerns or late toxicities were identified
